PMC3529859 (Leukemia, 2012)

Key:
Format in all cases: cell-based, human
[1] = tested on: KIT D816V+ primary bone marrow mast cells; conditions: 1 µM (1000 nM); 7 d; SCF 100 ng/ml; KIT D816V-positive patients n=5
In short: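 Bone marrow mononuclear cells from patients with systemic mastocytosis (WHO criteria, IRB-approved protocol, informed consent), with KIT D816V status determined by PCR/RFLP. Cells were incubated with test compound at 0, 100 or 1000 nM in 0.1% DMSO for 7 d with SCF (100 ng/ml), then mast cell viability was assessed.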

[2] = tested on: FcεRI-mediated degranulation of primary HuMCs; assay: FcεRI-mediated degranulation of HuMCs; conditions: Ag 1 ng/ml; inhibition observed only at 1000 nM
[3] = tested on: SCF-enhanced degranulation of primary HuMCs; assay: SCF-enhanced degranulation of HuMCs; conditions: Ag 0.1 ng/ml + SCF 10 ng/ml; up to 1000 nM

| Structure (SMILES) | reduction in the viability of mast cells [1] [%] | effect on FcεRI mediated mast cell degranulation [2] | effect on SCF-enhanced degranulation [3] |
| --- | --- | --- | --- |
| CO[C@@H]1[C@H](N(C)C(=O)c2ccccc2)C[C@H]2O[C@]1(C)n1c3ccccc3c3c4c(c5c6ccccc6n2c5c31)C(=O)NC4 [PKC 412] | 88 | – | – |
| Cc1ccc(NC(=O)c2ccc(CN3CCN(C)CC3)cc2)cc1Nc1nccc(-c2cccnc2)n1 [imatinib] | – | minimal effects | inhibited SCF-enhanced degranulation at the highest concentration |
